Assay results collected from several papers.
Lines come from different studies, so protocols differ.
Target: Serine/threonine-protein kinase 32C (STK32C, Homo sapiens, UniProt Q86UX6)

Compound	observed	technique	concentration	remaining binding [%]
CN(C)c1ncc(F)c(-c2cnn3ncccc23)n1	binding		1 µM	87
O=C(c1ccc(Nc2nccc(-c3cc4ccccc4s3)n2)cc1)N1CCC(N2CCCC2)CC1	binding	competition with immobilised ligand	1 µM	100
CC1=C(C#N)C(c2ccc3c(c2)c(NC(=O)c2ccccc2C)nn3C)C(C#N)=C(C)N1	cell-free assay	competition with immobilised ligand	1 µM	79
Cc1cnn2ncc(-c3ccnc(N(C)C)n3)c2c1	binding		1 µM	100
COc1cc(-c2cn(C3CCc4c(F)cccc4N(CC(F)(F)F)C3=O)nn2)ccc1-n1cnc(C)c1 (centres unmarked)	cell-free assay	competition with immobilised ligand	1 µM	100
c1cnn2ncc(-c3ccnc(N4CCC45COC5)n3)c2c1	binding		1 µM	68
CN1CCN(c2cnc3c(C4CCN(C(=O)c5ccc(OC(F)(F)F)cc5N)CC4)ncnc3c2)CC1	cell-free assay	competition with immobilised ligand	1 µM	100
F[C@@H]1CCN(c2nccc(-c3cnn4ncccc34)n2)C1	binding		1 µM	89
COc1cnc(Nc2cccc(S(N)(=O)=O)c2)nc1N1CCN(c2ccccc2)C(=O)C1	binding	competition with immobilised ligand	1 µM	100
C[C@@H](c1ccc(-n2cnc3c(N)ncnc32)cc1)N1CCc2nn(C)c(Cc3ccccc3)c2C1=O	binding	competition with immobilised ligand	0.1 µM	89
CCN1CCN(Cc2ccc(C(=O)Nc3ccc(C)c(Oc4ccc5c(c4)CC(=O)N5)c3)cc2C(F)(F)F)CC1	binding	competition with immobilised ligand	1 µM	100
C[C@@H]1CN(c2ccc3ncc(-c4ccc5[nH]nc(C6CC6)c5c4)n3n2)C[C@H](C)O1	binding	competition with immobilised ligand	0.5 µM	100
N#Cc1ccccc1CSc1nnc2c(n1)[nH]c1ccccc12	binding	competition with immobilised ligand	10 µM	83
Cc1nc(Cc2cccc(C(F)(F)F)c2)sc1-c1ccc(C(N)=O)nc1	cell-free assay	competition with immobilised ligand	1 µM	87
O=C(NCCCN1CCOCC1)c1ccc(Nc2nccc(-c3cc4ccccc4s3)n2)cc1	binding	competition with immobilised ligand	1 µM	92
N[C@H]1CCN(c2nccc(-c3cnn4ncccc34)n2)C1	binding		1 µM	97
CO[C@H]1CC[C@H](CNc2ccc(S(=O)(=O)NC(=O)c3ccc(N4CCN(CC5=C(c6ccc(Cl)cc6)CC(C)(C)CC5)CC4)cc3Oc3cnc4[nH]ccc4c3)cc2[N+](=O)[O-])CC1	cell-free assay	competition with immobilised ligand	1 µM	54
